Test results as given in publication PMC4772774 (Journal of medicinal chemistry, 2015).
Read-outs that look alike come from different tables or passages of the source.

Assays:
[1] = molecular target: T1, δ-opioid receptor (DOR) (Rattus norvegicus, UniProt P33533); experiment: Agonist stimulation of [35S]GTPγS binding, C6-DOR membranes; assay type: biochemical; conditions: dns: does not stimulate; for EC50 DOR: [35S]GTPγS binding, mean (S.E.M.), n=3; for % stimulation DOR: percent maximal stimulation relative to DPDPE at 10 µM
Outline: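 C6 rat glioma cells stably expressing rat DOR; membranes (10–20 µg protein) incubated 1 h at 25°C in 50 mM Tris-HCl, 100 mM NaCl, 5 mM MgCl2, pH 7.4, with 0.1 nM [35S]GTPγS, 30 µM GDP and varying test compound.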

[2] = molecular target: T2, κ-opioid receptor (KOR) (Homo sapiens, UniProt P41145); experiment: Agonist stimulation of [35S]GTPγS binding, CHO-KOR membranes; assay type: biochemical; conditions: for EC50 KOR: [35S]GTPγS binding, mean (S.E.M.), n=3 (footnote d: n=2), dns: does not stimulate
[3] = molecular target: DOR (Rattus norvegicus, UniProt P33533); experiment: Antagonism of the DOR agonist DPDPE; assay type: biochemical
[4] = Plasma stability testing; assay type: in vitro ADME; conditions: in plasma after 30 min
[5] = tested on: C57BL/6 mice; experiment: Mouse warm water tail withdrawal; assay type: in vivo; conditions: 10 mg/kg ip
[6] = molecular target: T1, δ-opioid receptor (DOR); conditions: [35S]GTPγS binding; dns: does not stimulate; previously published, ref [1]; cited from earlier work
[7] = molecular target: T3, µ-opioid receptor (MOR) (Rattus norvegicus, UniProt P33535); conditions: relative to DAMGO at 10 µM; previously published, ref [1]; cited from earlier work
[8] = molecular target: T2, κ-opioid receptor (KOR); conditions: [35S]GTPγS binding; dns: does not stimulate; previously published, ref [1]; cited from earlier work
[9] = molecular target: T3, µ-opioid receptor (MOR); experiment: [3H]diprenorphine competitive displacement binding, C6-MOR membranes
[10] = molecular target: T3, µ-opioid receptor (MOR); experiment: Agonist stimulation of [35S]GTPγS binding, C6-MOR membranes; assay type: biochemical; conditions: dns: does not stimulate
Outline: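 C6 rat glioma cells stably expressing rat MOR were grown in DMEM/10% FBS. Membranes (10–20 µg protein) were incubated 1 h at 25 °C in 50 mM Tris-HCl, 100 mM NaCl, 5 mM MgCl2, pH 7.4, with 0.1 nM [35S]GTPγS, 30 µM GDP and varying compound concentrations. Samples were GF/C-filtered and scintillation-counted. Stimulation was expressed relative to 10 µM DAMGO.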

T1 sequence (P33533 whole entry): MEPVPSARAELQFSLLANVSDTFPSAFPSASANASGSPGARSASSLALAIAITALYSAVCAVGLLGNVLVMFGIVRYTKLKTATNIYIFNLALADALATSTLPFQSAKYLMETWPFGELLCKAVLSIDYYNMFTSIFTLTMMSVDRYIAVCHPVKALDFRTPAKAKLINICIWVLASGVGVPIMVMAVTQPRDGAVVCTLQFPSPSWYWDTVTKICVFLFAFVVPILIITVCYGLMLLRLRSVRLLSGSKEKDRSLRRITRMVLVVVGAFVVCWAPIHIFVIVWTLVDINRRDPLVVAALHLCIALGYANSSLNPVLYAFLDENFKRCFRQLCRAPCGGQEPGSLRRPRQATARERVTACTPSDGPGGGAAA
T3 sequence (P33535 whole entry): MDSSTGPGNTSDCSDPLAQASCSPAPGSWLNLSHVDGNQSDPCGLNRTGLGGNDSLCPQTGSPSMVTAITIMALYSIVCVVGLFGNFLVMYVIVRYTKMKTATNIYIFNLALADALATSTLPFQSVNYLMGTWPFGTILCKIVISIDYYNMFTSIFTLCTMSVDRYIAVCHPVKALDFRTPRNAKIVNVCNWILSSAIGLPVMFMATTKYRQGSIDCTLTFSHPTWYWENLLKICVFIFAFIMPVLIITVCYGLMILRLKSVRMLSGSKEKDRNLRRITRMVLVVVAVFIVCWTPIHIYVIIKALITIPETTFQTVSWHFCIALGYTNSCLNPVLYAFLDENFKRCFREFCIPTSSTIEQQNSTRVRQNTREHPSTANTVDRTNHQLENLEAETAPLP
T2 sequence (P41145 whole entry): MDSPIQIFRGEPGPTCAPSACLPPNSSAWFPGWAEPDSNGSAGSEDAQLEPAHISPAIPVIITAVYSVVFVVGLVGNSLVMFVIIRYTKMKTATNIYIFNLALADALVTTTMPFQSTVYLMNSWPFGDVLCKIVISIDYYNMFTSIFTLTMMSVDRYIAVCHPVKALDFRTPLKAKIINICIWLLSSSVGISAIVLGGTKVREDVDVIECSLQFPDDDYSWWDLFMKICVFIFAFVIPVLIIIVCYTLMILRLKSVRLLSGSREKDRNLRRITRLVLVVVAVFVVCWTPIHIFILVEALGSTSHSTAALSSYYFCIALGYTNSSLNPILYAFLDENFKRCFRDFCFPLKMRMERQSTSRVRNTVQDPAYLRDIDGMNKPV
Chain of DOR (P33533 whole entry): as the sequence (P33533 whole entry) above

Row | SMILES | EC50 DOR [1] | % stimulation DOR [1] | EC50 KOR [2] | also measured
1 | CC(=O)N1CC[C@@H](NC(=O)[C@@H](N)Cc2c(C)cc(O)cc2C)c2cc(CC3CCc4ccccc43)ccc21 (mixture of isomers) [14g, (S)-N-((R)-1-Acetyl-6-(((R/S)-2,3-dihydro-1H–inden-1-yl)methyl)-1,2,3,4-tetrahydroquinolin-4-yl)-2-amino-3-(4-hydroxy-2,6-dimethylphenyl)propanamide] | dns | dns | – | EC50 [2]: > 1000 nM
2 | Cc1cc(O)cc(C)c1C[C@H](N)C(=O)N[C@@H]1CCNc2ccc(CC3CCc4ccccc43)cc21 (mixture of isomers) [14h, (S)-2-Amino-N-((R)-6-(((R/S)-2,3-dihydro-1H–inden-1-yl)methyl)-1,2,3,4-tetrahydroquinolin-4-yl)-3-(4-hydroxy-2,6-dimethylphenyl)propanamide] | dns | dns | – | –
3 | CC(=O)N1CC[C@@H](NC(=O)[C@@H](N)Cc2c(C)cc(O)cc2C)c2cc(Cc3ccc4ccccc4c3)ccc21 [14a, (S)-N-((R)-1-Acetyl-6-(naphthalen-2-ylmethyl)-1,2,3,4-tetrahydroquinolin-4-yl)-2-amino-3-(4-hydroxy-2,6-dimethylphenyl)propanamide] | dns | dns | dns ^d | Kb [3]: 1.98 nM; plasma stability [4]: fully stable; duration of maximal antinociception ([5]; mouse WWTW time course): approximately 200 min; duration of action compared to 14i ([5]; mouse WWTW, relative to original lead 14i): greater than 3 times
4 | Cc1cc(O)cc(C)c1C[C@H](N)C(=O)N[C@@H]1CCNc2ccc(CC3CCCCC3)cc21 [14b, (S)-2-Amino-N-((R)-6-(cyclohexylmethyl)-1,2,3,4-tetrahydroquinolin-4-yl)-3-(4-hydroxy-2,6-dimethylphenyl)propanamide] | dns | dns | – | –
5 | CC(=O)N1CC[C@@H](NC(=O)[C@@H](N)Cc2c(C)cc(O)cc2C)c2cc(CC3CCCCC3)ccc21 [14c, (S)-N-((R)-1-Acetyl-6-(cyclohexylmethyl)-1,2,3,4-tetrahydroquinolin-4-yl)-2-amino-3-(4-hydroxy-2,6-dimethylphenyl)propanamide] | – | 26 (5) % | – | –
6 | CC(=O)N1CC[C@@H](NC(=O)[C@@H](N)Cc2c(C)cc(O)cc2C)c2cc(Cc3cccc4ccccc34)ccc21 [14d, (S)-N-((R)-1-Acetyl-6-(naphthalen-1-ylmethyl)-1,2,3,4-tetrahydroquinolin-4-yl)-2-amino-3-(4-hydroxy-2,6-dimethylphenyl)propanamide] | dns | dns | dns ^d | Kb [3]: 27.5 nM; plasma stability [4]: fully stable
7 | CC(=O)N1CC[C@@H](NC(=O)[C@@H](N)Cc2c(C)cc(O)cc2C)c2cc(Cc3ccccc3)ccc21 [14e, (S)-N-((R)-1-Acetyl-6-benzyl-1,2,3,4-tetrahydroquinolin-4-yl)-2-amino-3-(4-hydroxy-2,6-dimethylphenyl)propanamide] | – | 26 (3) % | – | –
8 | CC(=O)N1CC[C@@H](NC(=O)[C@@H](N)Cc2c(C)cc(O)cc2C)c2cc(CC3Cc4ccccc4C3)ccc21 [14f, (S)-N-((R)-1-Acetyl-6-((2,3-dihydro-1H–inden-2-yl)methyl)-1,2,3,4-tetrahydroquinolin-4-yl)-2-amino-3-(4-hydroxy-2,6-dimethylphenyl)propanamide] | dns | dns | – | –
9 | Cc1cc(O)cc(C)c1C[C@H](N)C(=O)N[C@@H]1CCNc2ccc(Cc3ccc4ccccc4c3)cc21 [14j, (S)-2-Amino-3-(4-hydroxy-2,6-dimethylphenyl)-N-((R)-6-(naphthalen-2-ylmethyl)-1,2,3,4-tetrahydroquinolin-4-yl)propanamide] | – | – | – | EC50 DOR [6]: dns; % stimulation MOR [7]: 96 (3) %; EC50 KOR [8]: dns
10 | Cc1cc(O)cc(C)c1C[C@H](N)C(=O)N[C@@H]1CCNc2ccc(Cc3cccc4ccccc34)cc21 [14k, (S)-2-Amino-3-(4-hydroxy-2,6-dimethylphenyl)-N-((R)-6-(naphthalen-1-ylmethyl)-1,2,3,4-tetrahydroquinolin-4-yl)propanamide] | – | – | – | % stimulation MOR [7]: 93 (5) %; EC50 KOR [8]: dns
11 | Cc1cc(O)cc(C)c1C[C@H](N)C(=O)N[C@@H]1CCNc2ccc(CC3Cc4ccccc4C3)cc21 [14l, (S)-2-Amino-N-((R)-6-((2,3-dihydro-1H–inden-2-yl)methyl)-1,2,3,4-tetrahydroquinolin-4-yl)-3-(4-hydroxy-2,6-dimethylphenyl)propanamide] | – | – | – | % stimulation MOR [7]: 86 (1) %
12 | Cc1cc(O)cc(C)c1C[C@H](N)C(=O)N[C@@H]1CCCc2ccc(Cc3ccccc3)cc21 [14m, (S)-2-Amino-N-((R)-7-benzyl-1,2,3,4-tetrahydronaphthalen-1-yl)-3-(4-hydroxy-2,6-dimethylphenyl) propanamide] | dns | dns | dns | –
13 | Cc1cc(O)cc(C)c1C[C@H](N)C(=O)N[C@@H]1CCCc2ccc(CC3CCCCC3)cc21 [14n, (S)-2-Amino-N-((R)-7-(cyclohexylmethyl)-1,2,3,4-tetrahydronaphthalen-1-yl)-3-(4-hydroxy-2,6-dimethylphenyl)propanamide] | dns | dns | – | Ki [9]: 0.12 nM; EC50 MOR ([10]; [35S]GTPγS binding, mean (S.E.M.), n=3): dns; % stimulation MOR ([10]; percent maximal stimulation relative to DAMGO at 10 µM): dns
14 | Cc1cc(O)cc(C)c1C[C@H](N)C(=O)N[C@@H]1CCCc2ccc(Cc3ccc4ccccc4c3)cc21 [14o, (S)-2-Amino-3-(4-hydroxy-2,6-dimethylphenyl)-N-((R)-7-(naphthalen-2-ylmethyl)-1,2,3,4-tetrahydronaphthalen-1-yl)propanamide] | dns | dns | dns | –
15 | Cc1cc(O)cc(C)c1C[C@H](N)C(=O)N[C@@H]1CCCc2ccc(Cc3cccc4ccccc34)cc21 [14p, (S)-2-Amino-3-(4-hydroxy-2,6-dimethylphenyl)-N-((R)-7-(naphthalen-1-ylmethyl)-1,2,3,4-tetrahydronaphthalen-1-yl)propanamide] | dns | dns | dns ^d | –
